Columns and labels:
[1] = target: T1, Calpain-1 catalytic subunit (Homo sapiens, UniProt P07384); experiment: Inhibition of human erythrocyte full length Cal1 using (DABCYL)TPLK-SPPSPR-(EDANS) as substrate after 20 min by FRET assay
T1 sequence (P07384 whole entry): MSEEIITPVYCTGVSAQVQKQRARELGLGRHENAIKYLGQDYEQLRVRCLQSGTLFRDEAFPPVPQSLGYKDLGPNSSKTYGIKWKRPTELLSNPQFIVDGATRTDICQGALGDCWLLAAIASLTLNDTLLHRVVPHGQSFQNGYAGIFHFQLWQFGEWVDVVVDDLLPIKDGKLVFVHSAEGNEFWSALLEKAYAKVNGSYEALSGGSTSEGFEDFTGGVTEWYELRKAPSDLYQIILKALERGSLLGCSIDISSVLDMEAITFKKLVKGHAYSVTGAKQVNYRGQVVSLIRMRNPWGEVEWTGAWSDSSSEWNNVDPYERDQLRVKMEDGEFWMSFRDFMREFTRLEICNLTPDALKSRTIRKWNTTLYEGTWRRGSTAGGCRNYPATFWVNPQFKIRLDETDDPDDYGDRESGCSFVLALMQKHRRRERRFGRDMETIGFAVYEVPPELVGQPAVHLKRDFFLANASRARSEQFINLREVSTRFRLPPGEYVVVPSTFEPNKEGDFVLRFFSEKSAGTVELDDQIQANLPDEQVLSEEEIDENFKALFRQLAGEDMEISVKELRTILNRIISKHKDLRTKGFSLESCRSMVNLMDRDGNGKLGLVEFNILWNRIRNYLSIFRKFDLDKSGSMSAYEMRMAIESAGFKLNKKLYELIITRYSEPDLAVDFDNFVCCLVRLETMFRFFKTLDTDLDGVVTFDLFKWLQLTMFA

[2] = target: T2, Calpain-1 catalytic subunit (Rattus norvegicus) (UniProt P97571); experiment: Binding affinity to recombinant rat […] Cal1 catalytic domain expressed in Escherichia coli BL21(DE3) assessed as modification of active site cysteine at 1 uM by LC-MS/MS analysis
T2 sequence (whole entry): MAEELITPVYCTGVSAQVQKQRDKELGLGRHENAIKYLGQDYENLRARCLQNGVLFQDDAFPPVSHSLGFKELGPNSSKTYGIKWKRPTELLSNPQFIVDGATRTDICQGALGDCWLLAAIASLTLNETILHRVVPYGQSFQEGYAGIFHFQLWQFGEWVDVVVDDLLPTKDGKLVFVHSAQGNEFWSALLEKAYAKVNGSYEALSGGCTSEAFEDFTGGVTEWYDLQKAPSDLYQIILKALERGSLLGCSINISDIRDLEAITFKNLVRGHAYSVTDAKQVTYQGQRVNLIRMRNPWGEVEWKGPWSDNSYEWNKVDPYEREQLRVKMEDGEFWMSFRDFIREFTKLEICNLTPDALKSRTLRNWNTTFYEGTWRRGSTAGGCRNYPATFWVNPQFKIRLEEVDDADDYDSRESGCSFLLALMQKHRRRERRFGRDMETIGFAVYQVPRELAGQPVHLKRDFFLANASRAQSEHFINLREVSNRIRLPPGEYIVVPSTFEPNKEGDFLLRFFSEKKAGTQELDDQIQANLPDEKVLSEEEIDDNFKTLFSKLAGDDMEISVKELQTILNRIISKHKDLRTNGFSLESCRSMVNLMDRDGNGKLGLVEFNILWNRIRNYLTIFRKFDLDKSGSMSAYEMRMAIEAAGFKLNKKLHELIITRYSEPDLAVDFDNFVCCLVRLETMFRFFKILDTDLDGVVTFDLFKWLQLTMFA

[3] = target: T3, Papain (Carica papaya, UniProt P00784); experiment: Inhibition of papain after using SucLLVYAMC as substrate by FRET assay
T3 sequence (P00784 whole entry): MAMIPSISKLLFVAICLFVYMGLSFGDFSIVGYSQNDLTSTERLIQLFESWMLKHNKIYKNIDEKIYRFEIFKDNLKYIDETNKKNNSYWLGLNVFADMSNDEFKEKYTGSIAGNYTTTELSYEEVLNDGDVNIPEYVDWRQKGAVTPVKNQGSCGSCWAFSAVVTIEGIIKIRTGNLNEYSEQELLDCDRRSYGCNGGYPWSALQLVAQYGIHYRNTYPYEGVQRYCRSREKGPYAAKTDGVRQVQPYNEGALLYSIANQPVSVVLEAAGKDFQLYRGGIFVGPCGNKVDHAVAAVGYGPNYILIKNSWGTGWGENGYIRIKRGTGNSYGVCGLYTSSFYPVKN
Outline: (§1)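 Enzyme (full-length porcine calpain 156 nM, with 1 mM CaCl2; or papain 236 pM) in 50 mM HEPES pH 7.6, 100 mM NaCl, 1 mM TCEP, 30 μM Suc-LLVY-AMC, inhibitor 0.5–50 μM; organic solvent <2 %, 30 °C. AMC release followed over time (Ex 346/Em 444 nm). Inhibition constants from varied enzyme and inhibitor concentrations; mean ± S.D. of triplicates.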

[4] = target: T4, Calpain-1 catalytic subunit (Sus scrofa, UniProt P35750); experiment: Inhibition of pig full length Cal1 after using SucLLVYAMC as substrate by FRET assay; outline: as §1
T4 sequence (P35750 whole entry): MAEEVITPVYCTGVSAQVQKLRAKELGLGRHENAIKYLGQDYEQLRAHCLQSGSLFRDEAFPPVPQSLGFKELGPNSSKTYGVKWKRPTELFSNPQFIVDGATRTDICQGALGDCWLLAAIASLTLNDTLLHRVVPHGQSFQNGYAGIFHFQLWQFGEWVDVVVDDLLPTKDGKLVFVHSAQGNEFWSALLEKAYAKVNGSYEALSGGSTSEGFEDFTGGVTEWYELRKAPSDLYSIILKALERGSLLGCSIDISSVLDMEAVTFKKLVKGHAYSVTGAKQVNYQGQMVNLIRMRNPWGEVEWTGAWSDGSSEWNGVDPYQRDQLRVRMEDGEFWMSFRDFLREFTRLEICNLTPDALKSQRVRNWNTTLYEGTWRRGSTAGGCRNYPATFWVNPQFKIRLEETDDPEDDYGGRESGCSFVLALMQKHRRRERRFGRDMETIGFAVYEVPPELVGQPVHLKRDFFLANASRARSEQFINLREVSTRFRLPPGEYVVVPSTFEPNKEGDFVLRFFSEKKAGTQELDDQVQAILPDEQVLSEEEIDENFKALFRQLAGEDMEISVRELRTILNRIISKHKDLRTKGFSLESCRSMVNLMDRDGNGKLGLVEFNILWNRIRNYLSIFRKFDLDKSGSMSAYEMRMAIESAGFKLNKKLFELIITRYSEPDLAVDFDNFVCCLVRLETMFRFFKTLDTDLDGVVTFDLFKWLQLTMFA

SMILES	IC50 [1] [µM]	Activity [2]	Ki [3] [µM]	Ki [4] [µM]
O=C(NCc1cn(-c2c(F)cccc2F)nn1)[C@H](Cc1cscn1)NC(=O)[C@H]1O[C@@H]1C(=O)O	> 1	–	–	–
CC(C)C[C@H](NC(=O)[C@H]1O[C@@H]1C(=O)O)C(=O)NCCCCN=C(N)N [E-64]	0.1	Dose-dependent effect	5.08	3.96
CC(C)C[C@H](NC(=O)[C@H]1O[C@@H]1C(=O)O)C(=O)NCCCCNS(=O)(=O)c1ccc(F)cc1	0.15	–	–	–
Cc1cc(C)c(-n2cc(CNC(=O)[C@H](Cc3cscn3)NC(=O)[C@H]3O[C@@H]3C(=O)O)nn2)c(C)c1	> 1	–	–	–
CC(C)C[C@H](NC(=O)[C@H]1O[C@@H]1C(=O)O)C(=O)Nc1nc(-c2ccc(F)cc2)cs1	–	Dose-dependent effect	1.62	–
NS(=O)(=O)c1ccc(-n2cc(CNC(=O)[C@H](Cc3cscn3)NC(=O)[C@H]3O[C@@H]3C(=O)O)nn2)cc1	> 1	–	–	–
CC(C)C[C@H](NC(=O)[C@H]1O[C@@H]1C(=O)O)C(=O)NCCCCNC(=O)CCCCC1CCSS1 (stereo partly specified)	0.1	–	–	–
O=C(Nc1nc(-c2ccc(F)cc2)cs1)[C@H](Cc1cscn1)NC(=O)[C@H]1O[C@@H]1C(=O)O	0.1	–	5.31	2.59
CC(C)C[C@H](NC(=O)[C@H]1O[C@@H]1C(=O)O)C(=O)NCCCCNC(=O)CCCC[C@@H]1SC[C@@H]2NC(=O)N[C@@H]21	0.1	–	–	–
O=C(NCc1cn(-c2cc(C(F)(F)F)cc(C(F)(F)F)c2)nn1)[C@H](Cc1cscn1)NC(=O)[C@H]1O[C@@H]1C(=O)O	> 1	–	–	–

Reference: ChEMBL document CHEMBL2407090, “Design, synthesis, and optimization of novel epoxide incorporating peptidomimetics as selective calpain inhibitors” (J Med Chem, 2013)
